B1: tRNA (parent)
chain: GUUCCGUUGGCGUAAUGGUAACGCGUCUCCCUCCUAAGGAGAAGACUGCGGGUUCGAGUCCCGUACGGAACG

Variants at the floor of the assay were thinned out. A value given as a limit tells only on which side of the number the result lay.

The variants in this data set derive from B1. Put plainly: yeast fitness relative to wild type (ratio to wild type); higher = fitter; tRNA-Arg(CCU), competitive growth, 37 C, YPD. In short, it runs like this:
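Start and end populations of a pooled competition were compared by 100-nucleotide paired-end sequencing of gene amplicons. The Saccharomyces cerevisiae strains carried tRNA-Arg(CCU) gene variants at the native genomic locus, synthesised with a 3% per-site mutation rate at 69 sites, and competed in YPD at 37°C for 24 hours in six parallel replicates. Darwinian fitness relative to wild type was based on the change in genotype frequencies. Genotypes required ≥ 100 starting reads, and estimates < 0.5 were set to 0.5.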
For the variant GUUCCGUUGGCGUAAUGGUAACGCGUCUCACUCCUAAGGACAAGACUGCGAGUUCGAGUCCCGUACGGAACG, the yeast fitness is at most 0.5.

Take GUUCCGUUGGCGUAAUGGUAACGCGUCUCACUCCUAAGGAGAAGAGUGCGGGUUCGAGUCCCGUACGGAACG: the yeast fitness is 0.991.

On to GUUCCGUUGGCGUAAUGGUAACGCGUCUCACUACUAAGGAGAAGACUGCGGGUUCGAGUCCCGUACGGAACG, for which the yeast fitness worked out at 0.652.

In the case of GUUCCGUUGGCGUAAUGGUAACGCGUCUCACUCCUAAGGAGAAAUCUGCGGGUUCGAGUCCUGUACGGAACG, the yeast fitness is at most 0.5.

With GUUCCGUUGGCGUAAUGGUAACGCGUCUCACUCCUAAGGAGAAACCUGCGGGUUCGAGUCCCGUACGGAUCG, the yeast fitness is at most 0.5.

As for GUUCCGUUGGCGUAAUGGUAACGCGUCUCACUCCUCAGGAGAAGAGUGCGGGUUCGAGUCCCGUACGGAACG, the yeast fitness worked out at 0.532.

As to GUUCCGUUGGCGUAAUGGUAACGCGUCUCACUCCUAAGGAGAAGACUGAGGGUUCGAGUUCCGUACGGAACG, the yeast fitness is at most 0.5.

For GUUCCGUUGGCGUAAUGGUAACGCGUCUCACUCCUAAGGAGAAGACUGCGGGUUCGAGUCCCGUACGGGACG, the yeast fitness amounted to 0.915.

GUUCCGUUGGCGUAAUGGUAACGCGUCUCACUCCUAAGGAGAAGACUGCGGGUUCGAGUCCCGUACGGCACG: the yeast fitness amounted to 1.03.

On to GUUCCGUUGGCGUAAUGGUAACGCGUCUCACUCCUAAGGACAAGACUGCGGGUUCGAGUCCCGUACGGAACG, for which the yeast fitness came out at 0.796.

In the case of GUUCCGUUGGCGUAAUGGUAACGCGUCUCACUCCUAUGGAGAACACUGCGGGAUCGAGUCCCGUACGGAACG, the yeast fitness was at most 0.5.

On to GUUCCGUUGGCGUAAUGGUAACGCGUCUUCCUCCUAAGGAGAAGACAGCGGGUUCGAGUCCCGUACGGUACG, for which the yeast fitness turned out to be 0.679.

For GUUCCGUUGGCGUAAUGGUAACGCGUCUCACUCCUAAGGAGGAGACUGCGGGUACGCGUCCCGUACGGAACG, the yeast fitness is at most 0.5.

Regarding GUUCCGUUGGCGUAAUGGUAACGCGUCUCACUCCUAAGGAGAAGACUGAGGGUUCGAGUCCCGUAUGGAACG, the yeast fitness is at most 0.5.

GUUCCGUUGGCGUAAUGGUAACGCGUCUCACUCCUAUGGUGAAGACUGUGGGUUCGAGUCCCGUACGGAACG: the yeast fitness was at most 0.5.

As to GUUCCGUUGGCGUAAUGGUAACGCGUCUCACUCCUAAGGAGAUGACUGCGGGUUCGAGUCCCGUAUGGAACG, the yeast fitness was found to be 0.75.

For GUUCCGUUGGCGUAAUGGUAACGCGUCUCACUCCUGAGGAGAAGACUGCGGGUUCGAGUCCCGUGCGGAACG, the yeast fitness turned out to be 0.648.

On to GUUCCGUUGGCGUAAUGGUAACGCGUCUCACUCCUAAGGAGAACACUGCGGGUUCGAGACCCGUACGGAACG, for which the yeast fitness was at most 0.5.

Regarding GUUCCGUUGGCGUAAUGGUAACGCGUCUCAAUCCUAAGGAGAAGACUGCGGGUUCGAGUUCGGUACGGAACG, the yeast fitness was at most 0.5.

For the variant GUUCCGUUGGCGUAAUGGUAACGCGUCUCACUCCUAAGGAGAAGACUGCGGGUUCGAGUCUCGUUCGGAACG, the yeast fitness was at most 0.5.

For the variant GUUCCGUUGGCGUAAUGGUAACGCGUCUCACUCCUAAGGCGAAGACUGCGGGUUCAAGUCCCGUACGGAACG, the yeast fitness was at most 0.5.

On to GUUCCGUUGGCGUAAUGGUAACGCGUCUCACUCCUACCGAGAAGACUGCGGGUUCGAGUCCCGUACGGAACG, for which the yeast fitness is at most 0.5.

For the variant GUUCCGUUGGCGUAAUGGUAACGCGUCUCACUCCUAAGGAGAAGACUGCGGGUUCGAGUCCCGUUCGGAACG, the yeast fitness worked out at 0.802.

On to GUUCCGUUGGCGUAAUGGUAACGCGUCUCACUCCUAAGGAGAAGACUGCGGGUUCGAGUCCCGUCCGGAACG, for which the yeast fitness is 0.814.

For GUUCCGUUGGCGUAAUGGUAACGCGUCUCACUCCUAAGGAGAAGACUGCGGGUUCGAGUCCCGUGCGGAACG, the yeast fitness worked out at 1.02.

In the case of GUUCCGUUGGCGUAAUGGUAACGCGUCUUCCUCCUAAGGAGAAGACCGCGGGUUCGAGUCCCGUACUGUACG, the yeast fitness was at most 0.5.

As for GUUCCGUUGGCGUAAUGGUAACGCGUCUCACUCGUAAGGAGAAGACUGCGGGUUCGAGUCCCGUACGGAACG, the yeast fitness worked out at 0.682.

Consider GUUCCGUUGGCGUAAUGGUAACGCGUCUCACUCCUAAGGAGAAGACUGCGAGUUCGAGUCCCGUACGGAACG, for which the yeast fitness is 0.774.

Consider GUUCCGUUGGCGUAAUGGUAACGCGUCUCACUCCUAAGGAGAAGACUGCGCGUUCGAGUCCCGUACGGAACG, for which the yeast fitness came to 0.508.

In the case of GUUCCGUUGGCGUAAUGGUAACGCGUCUCACUCCUAAGGAAAAGACCGCGGGUUCGAGUCCCGUACGGAACG, the yeast fitness was 0.559.

Turning to GUUCCGUUGGCGUAAUGGUAACGCGUCUCACUCCUAAGGAGAAGACUGCGGGUUCGAGUCCCGUUCGGCACG, the yeast fitness turned out to be 0.692.

With GUUCCGUUGGCGUAAUGGUAACGCGUCUCACUCCUGAGGAGAAGACUGCGGGUUCGAGUCCCGUACCGAACG, the yeast fitness is 0.537.

As for GUUCCGUUGGCGUAAUGGUAACGCGUCUCACUCCUAGGGAGAAGACUGCGGGUUCGGGUCCCGUACGGAACG, the yeast fitness was at most 0.5.

In the case of GUUCCGUUGGCGUAAUGGUAACGCGUCUCACUCCUAAGGUGAAGACUGCGGGUUCGAUUCCCGUACGGAACG, the yeast fitness was at most 0.5.

In the case of GUUCCGUUGGCGUAAUGGUAACGCGUCUCACUCUUAAGGAGAAGACUGCGGGUUCGAGUCCCCUACGGAACG, the yeast fitness came out at 0.698.

GUUCCGUUGGCGUAAUGGUAACGCGUCUCACUCCUUAGGAGAAGACUGCGGGUUCGAGUUCCGUACGGCACG: the yeast fitness was 0.6.

Turning to GUUCCGUUGGCGUAAUGGUAACGCGUCUCACUCCUAAGGAGAAGACUGCAGGUUCGAGUCCCGUCCGGAACG, the yeast fitness amounted to 0.628.

With GUUCCGUUGGCGUAAUGGUAACGCGUCUUCCUCCUAAGGAGAAGACUGCGGGAUCGAGUCUCGUACGGAACG, the yeast fitness stood at 0.685.

The values above are taken from the RNAGym collection of RNA variant scans (doi:10.1126/science.aae0568).
